Where a name gives a salt, the structure may show the parent alone.
What was measured:
Rattus norvegicus = assay: Inhibition of 5% sucrose solution intake in Zucker fa/fa rat at 10 mg/kg, po on day 7 after 1 hr; format: functional
How it was run: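 Female Zucker fa/fa rats (10–12 weeks, 300–350 g) were trained on six consecutive days, without food or water during sessions. On day 7 they were randomized (n = 6/group) and dosed orally at 10 mg/kg in 0.5% CMC-Na/water (2 mL/kg). One hour later they had 5% sucrose for 4 h. Intake (g) and % inhibition vs control; mean ± SEM; one-way ANOVA with Dunnett's test.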

[1] = target: Cannabinoid receptor 1 (Homo sapiens) (UniProt P21554); assay: Antagonist activity at human CB1 receptor expressed in CHO cells assessed as forskolin-induced cAMP accumulation per ug of protein at 10 uM in presence of WIN-55212-2; format: functional, cell-based
How it was run: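 CHO-K1 cells stably expressing human CB1 were kept in HAM's F12 with 10% heat-inactivated dialyzed FBS and 0.8 mg/mL G-418. Cells were seeded at 50,000/well, grown 16–18 h, then preincubated 30 min at 37 °C with 0.25% fatty-acid-free BSA, IBMX 0.1 mM and RO20-1724 0.1 mM. Drugs were added for 5 min, then forskolin (10, final) for 20 min. Cells were lysed in 0.1 N HCl/0.1% Triton for cAMP ELISA. Mean ± SD, duplicate, ≥3 experiments.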

Cannabinoid receptor 1 (Homo sapiens), sequence (P21554 whole entry): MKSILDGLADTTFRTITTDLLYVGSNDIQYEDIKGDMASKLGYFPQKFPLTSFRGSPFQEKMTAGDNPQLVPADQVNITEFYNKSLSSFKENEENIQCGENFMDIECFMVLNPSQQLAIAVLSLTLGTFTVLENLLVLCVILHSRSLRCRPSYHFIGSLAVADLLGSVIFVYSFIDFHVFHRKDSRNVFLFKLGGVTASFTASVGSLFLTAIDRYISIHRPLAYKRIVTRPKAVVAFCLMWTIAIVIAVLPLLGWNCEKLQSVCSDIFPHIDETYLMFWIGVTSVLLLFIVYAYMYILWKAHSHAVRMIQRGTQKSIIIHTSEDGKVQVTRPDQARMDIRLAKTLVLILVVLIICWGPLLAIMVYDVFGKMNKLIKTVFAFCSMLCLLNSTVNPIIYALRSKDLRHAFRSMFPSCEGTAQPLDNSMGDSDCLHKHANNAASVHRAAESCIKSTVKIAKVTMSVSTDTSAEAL

Compound | Activity [1] | inhibition in vivo at 10 mg/kg (Rattus norvegicus)
Cc1c(C(=O)NN2CCCCC2)nn(-c2ccc(Cl)cc2Cl)c1-c1ccc(Cl)cc1 [RIMONABANT HYDROCHLORIDE] | – | 36.1%
CN/C(=N/S(=O)(=O)c1ccc(Cl)cc1)c1cn(-c2ccc(Cl)cc2)c(-c2ccccc2)n1 | 0.55 pmol | 6.7%
CN/C(=N/S(=O)(=O)c1ccc(Cl)cc1)C1CN(c2ccccc2)C(c2ccc(Cl)cc2)=N1 (configuration not stated) | 1.22 pmol | 14.4%
CN/C(=N\S(=O)(=O)c1ccc(Cl)cc1)N1C[C@H](c2ccccc2)C(c2ccc(Cl)cc2)=N1 [IBIPINABANT] | – | 37.6%
CN/C(=N/S(=O)(=O)c1ccc(Cl)cc1)C1CN(c2ccc(Cl)cc2)C(c2ccccc2)=N1 (configuration not stated) | 0.94 pmol | 2.2%

Further lines, with some results ahead:

Activity [1] | Compound | inhibition in vivo at 10 mg/kg (Rattus norvegicus)
1.3 pmol | CN/C(=N/S(=O)(=O)c1ccc(Cl)cc1)c1nc(-c2ccc(Cl)cc2)c(-c2ccccc2)o1 | 0.6%
0.6 pmol | CN/C(=N/S(=O)(=O)c1ccc(Cl)cc1)c1nc(-c2ccccc2)c(-c2ccc(Cl)cc2)o1 | 4.3%

Reference: ChEMBL document CHEMBL1143217, “Bioisosteric replacement of dihydropyrazole of 4S-(-)-3-(4-chlorophenyl)-N-methyl-N'-[(4-chlorophenyl)-sulfonyl]-4-phenyl-4,5-dihydro-1H-pyrazole-1-caboxamidine (SLV-319) a potent CB1 receptor antagonist by imidazole and oxazole” (2008)
